The target in experiment [1] is T1, Alpha-1B adrenergic receptor (Rattus norvegicus) (UniProt P15823).
T1 sequence (whole entry): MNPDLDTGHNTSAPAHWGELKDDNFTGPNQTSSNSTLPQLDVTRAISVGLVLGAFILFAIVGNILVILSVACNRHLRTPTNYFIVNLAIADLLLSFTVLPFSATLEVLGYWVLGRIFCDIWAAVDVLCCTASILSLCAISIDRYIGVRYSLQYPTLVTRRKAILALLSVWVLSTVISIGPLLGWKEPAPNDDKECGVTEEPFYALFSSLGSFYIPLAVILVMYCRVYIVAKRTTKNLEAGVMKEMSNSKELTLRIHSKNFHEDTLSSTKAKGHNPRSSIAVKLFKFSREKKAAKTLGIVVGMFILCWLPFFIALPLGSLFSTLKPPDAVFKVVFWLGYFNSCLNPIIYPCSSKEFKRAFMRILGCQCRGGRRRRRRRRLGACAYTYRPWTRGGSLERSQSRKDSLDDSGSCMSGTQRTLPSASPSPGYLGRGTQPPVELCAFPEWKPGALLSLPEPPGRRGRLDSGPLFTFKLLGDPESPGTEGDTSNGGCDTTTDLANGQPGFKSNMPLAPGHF
As to the kind of experiment: ADRA1B blocking activity assessed by antagonism of (-)-phenylephrine induced contractions on isolated rat spleen. The experiment is classed as functional, tissue-based. The method, boiled down: (§1)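 Isolated rat tissue: each antagonist concentration tested four times over 0.01–1 μM; pK_B calculated by van Rossum method from shifts of (-)-noradrenaline contraction curves (vas deferens, α1A; thoracic aorta, α1D) or (-)-phenylephrine contraction curves (spleen, α1B).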

Experiment [2] addresses T2, Alpha-1D adrenergic receptor (Homo sapiens, UniProt P25100).
T2 sequence (P25100 whole entry): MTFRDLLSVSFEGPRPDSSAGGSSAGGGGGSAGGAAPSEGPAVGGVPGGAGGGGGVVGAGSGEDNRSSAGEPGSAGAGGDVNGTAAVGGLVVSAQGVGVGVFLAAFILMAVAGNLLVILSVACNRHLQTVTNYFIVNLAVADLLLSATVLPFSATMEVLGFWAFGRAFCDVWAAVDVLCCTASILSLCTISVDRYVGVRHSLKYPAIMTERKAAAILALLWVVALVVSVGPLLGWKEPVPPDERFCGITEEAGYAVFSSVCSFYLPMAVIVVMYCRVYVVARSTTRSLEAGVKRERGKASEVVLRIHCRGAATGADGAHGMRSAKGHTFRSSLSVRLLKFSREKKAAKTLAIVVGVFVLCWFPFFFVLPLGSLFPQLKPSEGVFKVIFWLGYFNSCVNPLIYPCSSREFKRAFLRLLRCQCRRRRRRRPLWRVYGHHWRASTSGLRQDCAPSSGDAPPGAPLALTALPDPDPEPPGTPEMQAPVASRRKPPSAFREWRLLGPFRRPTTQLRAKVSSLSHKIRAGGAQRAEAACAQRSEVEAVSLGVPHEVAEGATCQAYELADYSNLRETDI
The experiment is described as follows: Displacement of [3H]prazosin from cloned human ADRA1D expressed in CHO cells. The experiment is classed as cell-based. A general note: Displacement assays read how much labelled ligand stays bound in the presence of the test substance.

Experiment [3] concerns the target T3, Alpha-1A adrenergic receptor (Rattus norvegicus) (UniProt P43140).
T3 sequence (whole entry): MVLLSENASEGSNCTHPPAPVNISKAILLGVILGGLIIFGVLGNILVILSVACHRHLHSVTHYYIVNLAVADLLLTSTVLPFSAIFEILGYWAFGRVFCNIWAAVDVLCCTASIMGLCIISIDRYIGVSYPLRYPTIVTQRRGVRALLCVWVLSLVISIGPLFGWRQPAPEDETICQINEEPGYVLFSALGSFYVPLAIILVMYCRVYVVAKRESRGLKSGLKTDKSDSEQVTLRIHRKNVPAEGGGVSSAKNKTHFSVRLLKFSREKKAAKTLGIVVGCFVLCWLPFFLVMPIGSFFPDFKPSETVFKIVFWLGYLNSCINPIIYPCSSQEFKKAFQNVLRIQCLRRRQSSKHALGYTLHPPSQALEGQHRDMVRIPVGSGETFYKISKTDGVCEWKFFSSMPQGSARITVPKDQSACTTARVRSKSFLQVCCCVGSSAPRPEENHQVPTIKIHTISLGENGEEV
As to the kind of experiment: ADRA1A blocking activity assessed by antagonism of (-)-NE induced contractions on isolated rat prostatic vas deferens. The experiment is classed as functional, tissue-based. In outline:
as §1

Experiment [4] concerns the target T4, Alpha-1B adrenergic receptor (Homo sapiens, UniProt P35368).
T4 sequence (P35368 whole entry): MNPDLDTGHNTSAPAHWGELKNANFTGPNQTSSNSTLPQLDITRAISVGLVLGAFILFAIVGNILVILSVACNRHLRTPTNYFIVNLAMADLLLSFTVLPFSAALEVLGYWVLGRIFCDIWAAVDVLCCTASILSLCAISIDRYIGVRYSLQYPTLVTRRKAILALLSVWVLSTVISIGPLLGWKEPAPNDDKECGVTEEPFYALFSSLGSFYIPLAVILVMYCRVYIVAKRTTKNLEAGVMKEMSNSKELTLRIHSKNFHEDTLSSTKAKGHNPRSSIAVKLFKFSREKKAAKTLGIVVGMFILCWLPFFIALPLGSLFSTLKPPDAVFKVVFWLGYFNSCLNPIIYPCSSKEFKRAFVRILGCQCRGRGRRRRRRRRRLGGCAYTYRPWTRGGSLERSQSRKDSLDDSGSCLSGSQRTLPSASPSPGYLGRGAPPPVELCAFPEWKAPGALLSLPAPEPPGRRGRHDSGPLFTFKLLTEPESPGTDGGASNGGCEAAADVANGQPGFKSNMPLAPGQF
As to the kind of experiment: Displacement of [3H]prazosin from cloned human ADRA1B expressed in CHO cells. In kind it is cell-based.

For experiment [5], the target named is T5, 5-hydroxytryptamine receptor 1A (Homo sapiens, UniProt P08908).
T5 sequence (P08908 whole entry): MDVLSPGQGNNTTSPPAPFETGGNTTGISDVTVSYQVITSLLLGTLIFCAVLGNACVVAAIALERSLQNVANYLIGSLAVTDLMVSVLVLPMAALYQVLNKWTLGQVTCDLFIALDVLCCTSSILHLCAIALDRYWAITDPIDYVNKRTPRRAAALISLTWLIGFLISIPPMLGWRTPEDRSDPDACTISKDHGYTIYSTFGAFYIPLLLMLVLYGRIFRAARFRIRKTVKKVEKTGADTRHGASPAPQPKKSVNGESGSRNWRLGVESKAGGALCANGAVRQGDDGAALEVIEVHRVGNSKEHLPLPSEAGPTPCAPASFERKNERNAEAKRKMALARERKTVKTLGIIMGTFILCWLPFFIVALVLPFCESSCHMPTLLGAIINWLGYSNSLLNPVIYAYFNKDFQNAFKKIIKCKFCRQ
The experiment is described as follows: Displacement of [3H]8-hydroxy-2-(di-n-propylamino)tetralin from cloned human 5HT1A receptor expressed in HeLa cells. The experiment is classed as cell-based. In outline:
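Radioligand binding on cloned human receptors, with [3H]prazosin for α1 subtypes (CHO cells) and [3H]8-OH-DPAT for 5-HT1A (HeLa cells); each experiment in triplicate, Ki from two to three experiments agreeing within ±20%, reported as pKi.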

One may read the pKb as the negative decadic logarithm of the Kb, by convention in mol/L. By Ki is commonly meant the equilibrium dissociation constant of an inhibitor or competing ligand from its target. Regarding `COc1cccc(OC)c1OCCNCCOc1ccccc1OCc1cccc([N+](=O)[O-])c1`, the pKb was 8.74 in experiment [1] and 8.85 in experiment [3]. For the same molecule, the Ki in experiment [2] is 0.0631 nM; in experiment [4], 0.794 nM; in experiment [5], 20.9 nM.
The like results for `COc1cccc(OC)c1OCCNCCOc1ccccc1OCc1ccc(Cl)cc1` [CLOPENPHENDIOXAN] were, in that order, 8.06, 8.17, 0.0316 nM, 1 nM and 15.5 nM.
The like results for `COc1cccc(COc2ccccc2OCCNCCOc2c(OC)cccc2OC)c1` were, in that order, 8.31, 8.3, 0.316 nM, 2 nM and 30.9 nM.
The like results for `COc1cccc(OC)c1OCCNCCOc1ccccc1OCc1ccc([N+](=O)[O-])cc1` were, in that order, 9.02, 8.58, 0.0501 nM, 0.398 nM and 11.7 nM.
Regarding `COc1cccc(OC)c1OCCNCCOc1ccccc1OCc1cccc(C)c1`, the negative-log Kb (pKb) in experiment [1] was determined as 8.2; in experiment [3], 8.3. Moreover, the inhibition constant (Ki) in experiment [2] was 0.2 nM; in experiment [4] it was 0.251 nM; in experiment [5], 18.2 nM.
The like results for `COc1cccc(OC)c1OCCNCCOc1ccccc1OCc1ccccc1Cl` were, in that order, 7.52, 8.56, 0.251 nM, 0.562 nM and 4.79 nM.
For `COc1ccccc1COc1ccccc1OCCNCCOc1c(OC)cccc1OC` the same measures were 8.13, 8.53, 2 nM, 6.31 nM and 23.4 nM.
Consider `COc1ccc(COc2ccccc2OCCNCCOc2c(OC)cccc2OC)cc1`, for which the figures for the negative-log Kb (pKb) in experiment [1] and in experiment [3] were 9.51 and 8.54, respectively. The Ki was 0.1 nM in experiment [2], 0.398 nM in experiment [4] and 17.4 nM in experiment [5].
With `COc1cccc(OC)c1OCCNCCOc1ccccc1OCc1ccccc1C`, the negative-log Kb (pKb) in experiment [1] came out at 7.67; in experiment [3] it was 7.81. The inhibitory constant (Ki) is 0.126 nM in experiment [2], 0.794 nM in experiment [4] and 11.2 nM in experiment [5].
The like results for `COc1cccc(OC)c1OCCNCCOc1ccccc1OCc1ccc(C)cc1` were, in that order, 8.43, 8.23, 0.0631 nM, 0.251 nM and 22.4 nM.
For `COc1cccc(OC)c1OCCNCCOc1ccccc1OCc1ccccc1[N+](=O)[O-]` the same measures were 8.56, 8.2, 0.912 nM, 2.51 nM and 24 nM.
For `COc1cccc(OC)c1OCCNCCOc1ccccc1OCc1cccc(Cl)c1` the same measures were 7.93, 8.12, 0.0501 nM, 0.158 nM and 6.61 nM.
`COc1cccc(OC)c1OCCNCCOc1ccccc1OCc1ccccc1`: the negative-log Kb (pKb) turned out to be 8.3 in experiment [1] and 8.39 in experiment [3]. For the same molecule, the inhibition constant (Ki) in experiment [2] was 0.0676 nM; in experiment [4] it was 0.537 nM; in experiment [5] it was 11.7 nM.

For the origin of these results see ChEMBL document CHEMBL1141864, “Structure-activity relationships in 1,4-benzodioxan-related compounds. 8.(1) {2-[2-(4-chlorobenzyloxy)phenoxy]ethyl}-[2-(2,6-dimethoxyphenoxy)ethyl]amine (clopenphendioxan) as a tool to highlight the involvement of alpha1D- and alpha1B-adrenoreceptor subtypes in the regulation of human PC-3 …” (J Med Chem, 2005).
